This is an account of results in ChEMBL document CHEMBL2331506, “Design, synthesis, antiviral and cytostatic evaluation of novel isoxazolidine nucleotide analogues with a carbamoyl linker” (Bioorg Med Chem, 2013).

Activity calls are given as the source filed them. The rule behind the calls is not given here.

In one data set the test system is MDCK. In words: Cytotoxicity against dog MDCK cells assessed as alteration of cell morphology up to 100 uM by microscopic analysis. The class given is cell-based, Canis lupus familiaris. The method in brief:
(§1)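 Uninfected host-cell cultures were exposed to compound and examined by microscopy. Cytotoxicity was expressed as the minimum cytotoxic concentration (MCC) causing a microscopically detectable alteration of normal cell morphology.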

Data set [1] can be described thus: Cytotoxicity against cat CRFK cells assessed as alteration of cell morphology up to 100 uM by microscopic analysis. It is filed as cell-based, Felis catus. The method in brief: as §1
A further data set relates to Vero. Nature of the data set: Cytotoxicity against african green monkey Vero cells assessed as alteration of cell morphology up to 100 uM by microscopic analysis. As to conditions: chlorocebus sabaeus. It is filed as cell-based. Put shortly:
as §1

The next data set relates to HeLa. In words: Cytotoxicity against human HeLa cells assessed as alteration of cell morphology up to 100 uM by microscopic analysis. It is filed as cell-based. Put shortly:
as §1

The next data set deals with HEL. In words: Cytotoxicity against human HEL cells assessed as alteration of cell morphology up to 100 uM by microscopic analysis. The class given is cell-based. Put shortly: as §1
Data set [2] concerns Human immunodeficiency virus 2. Nature of the data set: Antiviral activity against Human immunodeficiency virus 2 ROD infected in human CEM cells assessed as reduction of virus-induced giant cell formation at 250 uM after 4 to 5 days. The class given is functional, organism-based. Particulars: CCRF-CEM. Put shortly:
(§2)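 CEM cells at 3 × 10^5 cells/mL were infected with HIV at 100 CCID50 per mL in the presence of compound dilutions. They were held 4–5 days at 37 °C in humidified CO2. Syncytium (giant cell) formation was scored microscopically, and EC50 was taken as the concentration inhibiting giant cell formation by 50%.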

For data set [3], the system named is Human immunodeficiency virus 1. In words: Antiviral activity against Human immunodeficiency virus 1 3B infected in human CEM cells assessed as reduction of virus-induced giant cell formation at 250 uM after 4 to 5 days. The class given is functional, organism-based. As to conditions: CCRF-CEM. The method in brief: as §2
The next data set deals with Feline coronavirus. Nature of the data set: Antiviral activity against Feline coronavirus infected in cat CRFK cells assessed as reduction of virus-induced cytopathogenicity at 250 uM. It is filed as functional, organism-based. On the technique in general: Damage to the host cells serves as the signal in cytopathic effect assays.
Another data set has as its system Felid alphaherpesvirus 1. In words: Antiviral activity against Feline herpes virus infected in cat CRFK cells assessed as reduction of virus-induced cytopathogenicity at 250 uM. The class given is functional, organism-based.
Another data set relates to Influenza B virus. In words: Antiviral activity against Influenza B virus infected in dog MDCK cells assessed as reduction of virus-induced cytopathogenicity at 250 uM. It is filed as functional, organism-based. The method in brief: (§3)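 Confluent cell monolayers were infected with 100 CCID50 of virus while exposed to varying compound concentrations. Cytopathicity was scored once it was complete in untreated infected controls. EC50 was taken as the concentration that reduced virus-induced cytopathogenicity by 50%.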

Data set [4] relates to Influenza A virus. In words: Antiviral activity against Influenza A virus H3N2 infected in dog MDCK cells assessed as reduction of virus-induced cytopathogenicity at 250 uM. The class given is functional, organism-based. The method in brief:
as §3

In data set [5] the test system is Influenza A virus. Nature of the data set: Antiviral activity against Influenza A virus H1N1 infected in dog MDCK cells assessed as reduction of virus-induced cytopathogenicity at 250 uM. It is filed as functional, organism-based. Put shortly:
as §3

The next data set concerns Punta Toro virus. In words: Antiviral activity against Punta Toro virus infected in african green monkey Vero cells assessed as reduction of virus-induced cytopathogenicity at 250 uM. The class given is functional, organism-based. The method in brief:
(§4)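 Confluent monolayers (HEL fibroblasts, Vero, or HeLa cells as listed) were infected with 100 CCID50 of virus in the presence of varying compound concentrations. Virus-induced cytopathicity or plaque formation was scored once cytopathicity was complete in untreated infected controls. EC50 was taken as the concentration reducing cytopathogenicity or plaque formation by 50%.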

In a further data set the test system is Sindbis virus. Nature of the data set: Antiviral activity against Sindbis virus infected in african green monkey Vero cells assessed as reduction of virus-induced cytopathogenicity at 250 uM. The class given is functional, organism-based. The method in brief: as §4
The next data set has as its system Coxsackievirus B4. Nature of the data set: Antiviral activity against Coxsackievirus B4 infected in african green monkey Vero cells assessed as reduction of virus-induced cytopathogenicity at 250 uM. The class given is functional, organism-based. Put shortly:
as §4

For data set [6], the system named is Mammalian orthoreovirus 1. In words: Antiviral activity against Reovirus 1 infected in african green monkey Vero cells assessed as reduction of virus-induced cytopathogenicity at 250 uM. The class given is functional, organism-based. The method in brief: as §4
The test system of the next data set is Human respirovirus 3. In words: Antiviral activity against Parainfluenza virus 3 infected in african green monkey Vero cells assessed as reduction of virus-induced cytopathogenicity at 250 uM. It is filed as functional, organism-based. Put shortly: as §4
The test system of data set [7] is Respiratory syncytial virus. Nature of the data set: Antiviral activity against Respiratory syncytial virus long infected in human HeLa cells assessed as reduction of virus-induced cytopathogenicity at 250 uM. The class given is functional, organism-based. The method in brief:
as §4

In data set [8] the test system is Vesicular stomatitis virus. In words: Antiviral activity against Vesicular stomatitis virus infected in human HeLa cells assessed as reduction of virus-induced cytopathogenicity at 250 uM. The class given is functional, organism-based. The method in brief: as §3
The subject of data set [9] is Human alphaherpesvirus 1. In words: Antiviral activity against thymidine kinase-deficient, ACV-resistant Herpes simplex virus 1 KOS infected in human HEL cells assessed as reduction of virus-induced cytopathogenicity at 250 uM. It is filed as functional, organism-based. The method in brief: as §3
The test system of data set [10] is Vesicular stomatitis virus. Nature of the data set: Antiviral activity against Vesicular stomatitis virus infected in human HEL cells assessed as reduction of virus-induced cytopathogenicity at 250 uM. It is filed as functional, organism-based. Put shortly: as §3
A further data set concerns Human alphaherpesvirus 2. Nature of the data set: Antiviral activity against Herpes simplex virus 2 G infected in human HEL cells assessed as reduction of virus-induced cytopathogenicity at 250 uM. It is filed as functional, organism-based. As to conditions: strain G. Put shortly: as §4
For data set [11], the system named is Human alphaherpesvirus 1. In words: Antiviral activity against Herpes simplex virus 1 KOS infected in human HEL cells assessed as reduction of virus-induced cytopathogenicity at 250 uM. It is filed as functional, organism-based. The method in brief: as §4

As to `CCOc1ccc(NC(=O)[C@H]2C[C@H](P(=O)(OCC)OCC)N(C)O2)cc1` (mixture of isomers), the Activity entry (in the data set with MDCK; in data set [1]; with Vero; in the data set on HeLa; in the data set with HEL) was “Non-toxic” in each case. For the same compound, the inhibition entry (in [2]; in [3]; in the data set with Feline coronavirus; in the data set with Felid alphaherpesvirus 1; in the data set with Influenza B virus; in the data set on Influenza A virus [4]) was “inactive” throughout. For the same compound, the inhibition entry (in the data set with Influenza A virus [5]; in the data set on Punta Toro virus; with Sindbis virus; in the data set on Coxsackievirus B4; in data set [6]; in the data set on Human respirovirus 3) was “inactive” in each case. For the same compound, the inhibition entry (in data set [7]; in data set [8]; in the data set on Human alphaherpesvirus 1 [9]; in [10]; with Human alphaherpesvirus 2; in the data set with Human alphaherpesvirus 1 [11]) was “inactive” in each case.

With `CCOP(=O)(OCC)[C@H]1C[C@H](C(=O)Nc2cc(OC)cc(OC)c2)ON1C` (mixture of isomers), the Activity result (in the data set on MDCK; in data set [1]; in the data set on Vero; in the data set on HeLa; with HEL) was “Non-toxic” in each case. Moreover, the inhibition result (in [2]; in data set [3]; in the data set on Feline coronavirus; in the data set on Felid alphaherpesvirus 1; with Influenza B virus; in the data set on Influenza A virus [4]) was “inactive” in each case. The inhibition result (in the data set with Influenza A virus [5]; in the data set on Punta Toro virus; with Sindbis virus; in the data set on Coxsackievirus B4; in data set [6]; in the data set with Human respirovirus 3) was “inactive” each time. Besides, the inhibition result (in data set [7]; in data set [8]; in the data set with Human alphaherpesvirus 1 [9]; in data set [10]; with Human alphaherpesvirus 2; in the data set on Human alphaherpesvirus 1 [11]) was “inactive” in each case.

With `CCOP(=O)(OCC)[C@@H]1C[C@H](C(=O)Nc2cc(OC)cc(OC)c2)ON1C` (mixture of isomers), the Activity entry (with MDCK; in [1]; with Vero; with HeLa; with HEL) was “Non-toxic” in each case. The inhibition result (in [2]; in data set [3]; with Feline coronavirus; with Felid alphaherpesvirus 1; in the data set on Influenza B virus; in the data set with Influenza A virus [4]) was “inactive” each time. The inhibition result (with Influenza A virus [5]; in the data set on Punta Toro virus; in the data set with Sindbis virus; in the data set with Coxsackievirus B4; in [6]; in the data set on Human respirovirus 3) was “inactive” each time. Also, the inhibition entry (in data set [7]; in data set [8]; with Human alphaherpesvirus 1 [9]; in data set [10]; with Human alphaherpesvirus 2; in the data set with Human alphaherpesvirus 1 [11]) was “inactive” in each case.

Regarding `CCOP(=O)(OCC)[C@H]1C[C@H](C(=O)Nc2cc(OC)c(OC)c(OC)c2)ON1C` (mixture of isomers), the Activity entry (with MDCK; in data set [1]; in the data set on Vero; in the data set with HeLa; in the data set on HEL) was “Non-toxic” in each case. Besides, the inhibition entry (in data set [2]; in data set [3]; in the data set on Feline coronavirus; with Felid alphaherpesvirus 1; in the data set on Influenza B virus; in the data set on Influenza A virus [4]) was “inactive” in each case. Also, the inhibition entry (in the data set with Influenza A virus [5]; in the data set on Punta Toro virus; in the data set on Sindbis virus; in the data set with Coxsackievirus B4; in data set [6]; with Human respirovirus 3) was “inactive” each time. Further, the inhibition entry (in data set [7]; in [8]; with Human alphaherpesvirus 1 [9]; in data set [10]; in the data set with Human alphaherpesvirus 2; in the data set on Human alphaherpesvirus 1 [11]) was “inactive” each time.

As for `CCOP(=O)(OCC)[C@H]1C[C@H](C(=O)Nc2cc(OC)c(OC)cc2C#N)ON1C` (mixture of isomers), the Activity entry (in the data set with MDCK; in data set [1]; in the data set with Vero; in the data set on HeLa; with HEL) was “Non-toxic” each time. Besides, the inhibition result (in [2]; in [3]; with Feline coronavirus; in the data set with Felid alphaherpesvirus 1; with Influenza B virus; with Influenza A virus [4]) was “inactive” in each case. Besides, the inhibition result (in the data set with Influenza A virus [5]; in the data set on Punta Toro virus; with Sindbis virus; with Coxsackievirus B4; in [6]; in the data set on Human respirovirus 3) was “inactive” throughout. Moreover, the inhibition result (in [7]; in [8]; in the data set with Human alphaherpesvirus 1 [9]; in [10]; with Human alphaherpesvirus 2; in the data set with Human alphaherpesvirus 1 [11]) was “inactive” throughout.

On to `CCOP(=O)(OCC)[C@@H]1C[C@H](C(=O)Nc2cccc(OC)c2)ON1C` (mixture of isomers), for which the Activity result (with MDCK; in [1]; in the data set with Vero; in the data set on HeLa; in the data set with HEL) was “Non-toxic” in each case. The inhibition result (in [2]; in data set [3]; in the data set with Feline coronavirus; in the data set on Felid alphaherpesvirus 1; in the data set with Influenza B virus; with Influenza A virus [4]) was “inactive” throughout. Further, the inhibition entry (in the data set on Influenza A virus [5]; in the data set with Punta Toro virus; with Sindbis virus; with Coxsackievirus B4; in [6]; with Human respirovirus 3) was “inactive” in each case. Also, the inhibition entry (in data set [7]; in data set [8]; in the data set with Human alphaherpesvirus 1 [9]; in data set [10]; with Human alphaherpesvirus 2; in the data set on Human alphaherpesvirus 1 [11]) was “inactive” throughout.
